# Laboratory results from ChEMBL document CHEMBL2034817, “Synthesis and evaluation of 4- and 5-pyridazin-3-one phenoxypropylamine analogues as histamine-3 receptor antagonists” (Bioorg Med Chem, 2012).
# Calls of active or inactive are those of the source. The calls are words filed in the database; no cut-off is given here.
# Key:
# Histamine H3 receptor [1] = target: Histamine H3 receptor (Homo sapiens, UniProt Q9Y5N1); assay: Displacement of [3H]-Nalpha-methylhistamine from human histamine H3 receptor expressed in CHO cells after 4 hrs by scintillation proximity assay; type: cell-based
# Histamine H3 receptor (Homo sapiens, UniProt Q9Y5N1), sequence (Q9Y5N1 whole entry): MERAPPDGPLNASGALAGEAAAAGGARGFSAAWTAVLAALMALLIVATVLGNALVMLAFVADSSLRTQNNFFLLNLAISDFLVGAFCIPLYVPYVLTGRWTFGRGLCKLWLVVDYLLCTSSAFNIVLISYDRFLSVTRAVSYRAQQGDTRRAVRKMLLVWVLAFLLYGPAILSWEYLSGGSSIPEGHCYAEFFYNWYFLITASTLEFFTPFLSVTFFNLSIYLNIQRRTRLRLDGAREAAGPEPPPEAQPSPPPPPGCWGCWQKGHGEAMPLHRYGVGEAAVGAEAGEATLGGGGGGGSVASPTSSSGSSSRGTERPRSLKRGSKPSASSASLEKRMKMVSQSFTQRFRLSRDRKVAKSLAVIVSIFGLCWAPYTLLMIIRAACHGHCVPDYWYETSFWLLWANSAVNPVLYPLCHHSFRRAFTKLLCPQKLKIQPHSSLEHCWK
# Summary of the method: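 Membranes from CHO cells stably expressing human H3 receptor, in 50 mM Tris–HCl pH 7.4, 5 mM MgCl2, 0.1% BSA, 10 µg protein/well; ~1 nM final [3H]-N-alpha-methylhistamine; compounds 0.01 nM–30 µM; SPA beads; 4 h room temperature, dark; nonspecific binding with 10 µM clobenpropit; scintillation counting. Assay-to-assay variation typically within 2.5-fold.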
# Histamine H3 receptor [2] = target: Histamine H3 receptor (Rattus norvegicus, UniProt Q9QYN8); assay: Displacement of [3H]-Nalpha-methylhistamine from rat histamine H3 receptor expressed in CHO-A3 cells after 4 hrs by scintillation proximity assay; type: cell-based
# Histamine H3 receptor (Rattus norvegicus, UniProt Q9QYN8), sequence (Q9QYN8 whole entry): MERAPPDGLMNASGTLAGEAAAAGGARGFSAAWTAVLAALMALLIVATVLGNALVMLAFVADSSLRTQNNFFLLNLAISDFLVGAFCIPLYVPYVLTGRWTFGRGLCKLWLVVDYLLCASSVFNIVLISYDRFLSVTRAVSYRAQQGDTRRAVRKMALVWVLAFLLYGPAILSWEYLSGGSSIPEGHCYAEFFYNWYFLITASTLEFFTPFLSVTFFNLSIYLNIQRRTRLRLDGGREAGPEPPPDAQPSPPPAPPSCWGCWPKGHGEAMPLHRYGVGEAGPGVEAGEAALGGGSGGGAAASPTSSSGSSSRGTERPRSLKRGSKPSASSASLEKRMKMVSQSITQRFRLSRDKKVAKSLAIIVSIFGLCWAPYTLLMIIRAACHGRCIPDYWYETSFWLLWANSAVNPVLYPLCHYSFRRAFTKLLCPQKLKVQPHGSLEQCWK
# Summary of the method: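 Rat H3 receptor in pIRES-neo3 stably transfected into CHO-A3 cells, clonally selected; washed membranes in Tris–HCl pH 7.4, 5 mM MgCl2, 0.1% BSA, 10 µg protein/well; ~1 nM final [3H]-N-alpha-methylhistamine, compounds 0.01 nM–30 µM, SPA beads, 4 h room temperature, dark; nonspecific with 10 µM clobenpropit; scintillation counting.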
# [3] = Clearance in Sprague-Dawley rat at 1 mg/kg, iv; type: ADME, organism-based; design: dose 1 mg/kg, route intravenous; conditions: in vivo
# Summary of the method: (§1)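 Adult male Sprague–Dawley rats (275–350 g). iv dosing via lateral tail vein (3% DMSO/30% Solutol/67% PBS or 100% saline); oral gavage after overnight fast (Tween 80/propylene carbonate/propylene glycol, saline, or 2% HCl–water). Seven serial tail-vein blood samples over 6 or 24 h; plasma protein-precipitated with acetonitrile, LC–MS/MS; noncompartmental parameters.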
# [4] = AUC (0 to t) in Sprague-Dawley rat at 5 mg/kg, po; type: ADME, organism-based; design: dose 5 mg/kg, route oral; conditions: plasma; summary of the method: as §1
# [5] = Cmax in Sprague-Dawley rat at 5 mg/kg, po; type: ADME, organism-based; design: dose 5 mg/kg, route oral; conditions: in vivo; summary of the method: as §1
# [6] = Oral bioavailability in Sprague-Dawley rat at 5 mg/kg; type: ADME, organism-based; conditions: in vivo; summary of the method: as §1
# [7] = Ratio of drug level in brain to plasma in Sprague-Dawley rat at 5 mg/kg, po at 6 hrs; type: ADME, organism-based; design: dose 5 mg/kg, route oral; conditions: read-out: BPR
# Summary of the method: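 Brain-to-plasma ratio from the 6 h time point after 5 mg/kg po dosing in Sprague–Dawley rats; plasma drug measured by LC–MS/MS after acetonitrile protein precipitation.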
# [8] = target: Histamine H3 receptor (Rattus norvegicus) (UniProt Q9QYN8); assay: Antagonist activity at histamine H3 receptor on rat cortex membrane by [35S]GTPgammaS binding assay; type: functional, tissue-based
# Histamine H3 receptor (Rattus norvegicus), sequence (Q9QYN8 whole entry): as above
# [9] = target: Histamine H3 receptor (Rattus norvegicus) (UniProt Q9QYN8); assay: Inverse agonist activity at histamine H3 receptor on rat cortex membrane by [35S]GTPgammaS binding assay; type: functional
# [10] = target: Voltage-gated inwardly rectifying potassium channel KCNH2 (Homo sapiens, UniProt Q12809); assay: Inhibition of human ERG by patch clamp assay
# Summary of the method: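 hERG inhibition measured in a patch clamp assay.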
# [11] = Plasma protein binding in mouse at 5 uM after 1 hr by LC-MS/MS analysis; type: ADME, cell-free; conditions: read-out: PPB (converted)
# [12] = Plasma protein binding in rat at 5 uM after 1 hr by LC-MS/MS analysis; type: ADME, cell-free; conditions: read-out: PPB (converted)
# [13] = Plasma protein binding in dog at 5 uM after 1 hr by LC-MS/MS analysis; type: ADME, cell-free, Canis lupus familiaris; conditions: read-out: PPB (converted)
# [14] = Plasma protein binding in human at 5 uM after 1 hr by LC-MS/MS analysis; type: ADME, cell-free; conditions: read-out: PPB (converted)
# [15] = Fraction unbound in rat brain homogenate; type: ADME, tissue-based
# [16] = Solubility of the compound in water; type: physicochemical; conditions: buffer
# Salmonella typhimurium = assay: Genotoxicity against Salmonella typhimurium by AMES test; type: toxicity, organism-based; conditions: salmonella enterica subsp. enterica serovar typhimurium
# Rattus norvegicus [17] = assay: Antidipsogenic activity in ip dosed Harlan Long Evans rat assessed as inhibition of RAMH-induced water drinking; type: functional
# Summary of the method: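 Water drinking for 30 min beginning 20 min after RAMH (10 mg/kg ip); test compound in saline given beforehand. Per-rat percent inhibition normalized to RAMH group mean drinking; group means compared by one-way ANOVA with Dunnett's test versus RAMH group.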
# Rattus norvegicus [18] = assay: Wake promoting activity in ip dosed rat assessed as increased wake activity after 4 hrs; type: functional, organism-based
# Rattus norvegicus [19] = assay: Wake promoting activity in rat assessed as cumulative wake time at 10 mg/kg, ip after 4 hrs (reference value: 76+/-6 mins); type: functional; conditions: route intraperitoneal
# Rattus norvegicus [20] = assay: Wake promoting activity in rat assessed as cumulative wake time at 30 mg/kg, ip after 4 hrs (reference value: 76+/-6 mins); type: functional; conditions: route intraperitoneal
# Rattus norvegicus [21] = assay: Toxicity in rat assessed as rat assessed as sleep rebound up to 30 mg/kg, ip up to 22 hrs; type: organism-based; design: dose 30 mg/kg, route intraperitoneal; conditions: in vivo
# Summary of the method: (§2)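 Rats implanted for chronic EEG/EMG recording, dosed ip up to 30 mg/kg; EEG monitored for adverse activity, and sleep after the wake period scored for rebound up to 22 h post-dose.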
# Rattus norvegicus [22] = assay: Toxicity in rat assessed as rat assessed as adverse EEG activity up to 30 mg/kg, ip; type: organism-based; design: dose 30 mg/kg, route intraperitoneal; conditions: in vivo; summary of the method: as §2
# Caco-2 = assay: Permeability across human Caco2 cells; type: ADME, cell-based
# [23] = Half life in Sprague-Dawley rat at 1 mg/kg, iv; type: ADME, organism-based; design: dose 1 mg/kg, route intravenous; conditions: in vivo; summary of the method: as §1
# [24] = Volume of distribution in Sprague-Dawley rat at 1 mg/kg, iv; type: ADME, organism-based; design: dose 1 mg/kg, route intravenous; conditions: in vivo; summary of the method: as §1
# Histamine H1 receptor = Histamine H1 receptor (Homo sapiens, UniProt P35367); assay: Binding affinity to human histamine H1 receptor
# Histamine H1 receptor, sequence (P35367 whole entry): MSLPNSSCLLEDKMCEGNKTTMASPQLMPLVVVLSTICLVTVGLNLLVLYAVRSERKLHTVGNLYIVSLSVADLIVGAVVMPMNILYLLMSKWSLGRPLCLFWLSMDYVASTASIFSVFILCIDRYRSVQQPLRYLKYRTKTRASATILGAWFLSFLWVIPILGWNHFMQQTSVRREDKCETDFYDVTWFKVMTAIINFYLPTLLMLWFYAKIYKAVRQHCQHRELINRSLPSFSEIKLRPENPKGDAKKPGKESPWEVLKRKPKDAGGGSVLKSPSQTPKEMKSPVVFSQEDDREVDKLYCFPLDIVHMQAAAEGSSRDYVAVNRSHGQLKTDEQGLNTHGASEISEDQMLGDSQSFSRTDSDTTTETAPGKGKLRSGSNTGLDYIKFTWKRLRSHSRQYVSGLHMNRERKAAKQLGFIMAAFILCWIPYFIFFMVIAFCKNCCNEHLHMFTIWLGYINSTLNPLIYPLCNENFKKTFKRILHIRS
# Histamine H2 receptor = Histamine H2 receptor (Homo sapiens, UniProt P25021); assay: Binding affinity to human histamine H2 receptor
# Histamine H2 receptor, sequence (P25021 whole entry): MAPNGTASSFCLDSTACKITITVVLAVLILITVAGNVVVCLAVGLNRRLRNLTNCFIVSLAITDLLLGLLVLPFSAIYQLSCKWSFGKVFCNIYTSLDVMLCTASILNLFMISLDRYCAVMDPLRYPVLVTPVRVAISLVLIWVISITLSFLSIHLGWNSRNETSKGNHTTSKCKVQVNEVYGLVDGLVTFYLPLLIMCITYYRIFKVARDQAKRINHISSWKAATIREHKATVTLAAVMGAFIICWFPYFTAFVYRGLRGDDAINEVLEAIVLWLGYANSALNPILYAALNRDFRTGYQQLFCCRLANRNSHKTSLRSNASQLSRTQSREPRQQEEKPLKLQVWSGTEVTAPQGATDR
# Histamine H4 receptor = Histamine H4 receptor (Homo sapiens, UniProt Q9H3N8); assay: Binding affinity to human histamine H4 receptor
# Histamine H4 receptor, sequence (Q9H3N8 whole entry): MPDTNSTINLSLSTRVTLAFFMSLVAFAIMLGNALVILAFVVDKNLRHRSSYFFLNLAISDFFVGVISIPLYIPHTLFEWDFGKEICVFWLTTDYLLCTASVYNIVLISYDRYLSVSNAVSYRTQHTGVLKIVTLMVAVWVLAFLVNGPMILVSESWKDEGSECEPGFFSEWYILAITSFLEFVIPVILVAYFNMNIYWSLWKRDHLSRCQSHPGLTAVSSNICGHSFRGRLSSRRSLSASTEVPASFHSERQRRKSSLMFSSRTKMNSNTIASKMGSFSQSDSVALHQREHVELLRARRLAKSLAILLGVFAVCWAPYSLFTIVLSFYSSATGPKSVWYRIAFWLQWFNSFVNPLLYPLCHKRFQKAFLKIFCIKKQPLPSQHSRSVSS
# [25] = Half life in human liver microsomes; type: ADME, Microsome
# [26] = Half life in mouse liver microsomes; type: ADME, Microsome
# [27] = Half life in rat liver microsomes; type: ADME, Microsome
# [28] = Half life in monkey liver microsomes; type: ADME, Macaca mulatta, Microsome; conditions: rhesus monkey
# Cytochrome P450 1A2 = target: T1, Cytochrome P450 1A2 (Homo sapiens, UniProt P05177); assay: Inhibition of CYP1A2; type: ADME
# T1 sequence (P05177 whole entry): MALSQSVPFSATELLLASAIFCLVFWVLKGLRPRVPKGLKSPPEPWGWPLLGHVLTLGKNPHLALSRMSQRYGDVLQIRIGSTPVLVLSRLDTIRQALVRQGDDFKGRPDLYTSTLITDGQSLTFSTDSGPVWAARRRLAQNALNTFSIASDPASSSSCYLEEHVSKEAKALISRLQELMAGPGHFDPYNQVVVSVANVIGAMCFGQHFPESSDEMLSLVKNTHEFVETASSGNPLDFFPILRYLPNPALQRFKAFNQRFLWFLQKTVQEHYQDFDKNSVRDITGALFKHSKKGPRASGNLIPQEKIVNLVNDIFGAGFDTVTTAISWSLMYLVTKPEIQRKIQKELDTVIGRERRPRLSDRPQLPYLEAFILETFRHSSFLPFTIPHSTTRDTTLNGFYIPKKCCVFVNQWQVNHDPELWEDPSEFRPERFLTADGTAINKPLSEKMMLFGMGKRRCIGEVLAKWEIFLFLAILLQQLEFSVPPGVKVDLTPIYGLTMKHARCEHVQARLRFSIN
# Cytochrome P450 2C9 = Cytochrome P450 2C9 (Homo sapiens, UniProt P11712); assay: Inhibition of CYP2C9; type: ADME
# Cytochrome P450 2C9, sequence (P11712 whole entry): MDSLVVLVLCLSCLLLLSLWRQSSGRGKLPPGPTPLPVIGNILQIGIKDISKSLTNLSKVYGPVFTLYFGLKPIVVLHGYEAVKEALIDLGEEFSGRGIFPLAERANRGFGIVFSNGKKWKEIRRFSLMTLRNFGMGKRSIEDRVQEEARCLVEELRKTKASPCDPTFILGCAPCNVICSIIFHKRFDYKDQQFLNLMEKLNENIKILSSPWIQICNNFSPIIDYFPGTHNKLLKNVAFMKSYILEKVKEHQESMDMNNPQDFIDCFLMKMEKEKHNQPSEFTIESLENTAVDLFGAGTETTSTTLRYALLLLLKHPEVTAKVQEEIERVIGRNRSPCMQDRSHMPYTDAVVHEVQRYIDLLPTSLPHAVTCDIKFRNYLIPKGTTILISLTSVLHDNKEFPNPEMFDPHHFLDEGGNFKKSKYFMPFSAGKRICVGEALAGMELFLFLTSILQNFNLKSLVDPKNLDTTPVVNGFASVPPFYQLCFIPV
# Cytochrome P450 2C19 = Cytochrome P450 2C19 (Homo sapiens, UniProt P33261); assay: Inhibition of CYP2C19; type: ADME
# Cytochrome P450 2C19, sequence (P33261 whole entry): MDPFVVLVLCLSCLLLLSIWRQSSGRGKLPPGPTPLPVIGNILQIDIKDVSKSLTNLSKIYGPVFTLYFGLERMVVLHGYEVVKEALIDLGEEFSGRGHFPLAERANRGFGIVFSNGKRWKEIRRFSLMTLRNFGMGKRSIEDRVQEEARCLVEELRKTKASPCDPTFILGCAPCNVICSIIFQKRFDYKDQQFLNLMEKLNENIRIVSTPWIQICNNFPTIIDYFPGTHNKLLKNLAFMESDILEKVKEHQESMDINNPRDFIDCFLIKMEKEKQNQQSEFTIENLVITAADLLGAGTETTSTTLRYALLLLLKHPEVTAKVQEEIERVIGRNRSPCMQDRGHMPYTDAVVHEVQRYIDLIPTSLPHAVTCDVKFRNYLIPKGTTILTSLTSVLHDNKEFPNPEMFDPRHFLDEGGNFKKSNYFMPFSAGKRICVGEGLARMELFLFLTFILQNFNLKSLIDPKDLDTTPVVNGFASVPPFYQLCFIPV
# Cytochrome P450 2D6 = Cytochrome P450 2D6 (Homo sapiens, UniProt P10635); assay: Inhibition of CYP2D6; type: ADME
# Cytochrome P450 2D6, sequence (P10635 whole entry): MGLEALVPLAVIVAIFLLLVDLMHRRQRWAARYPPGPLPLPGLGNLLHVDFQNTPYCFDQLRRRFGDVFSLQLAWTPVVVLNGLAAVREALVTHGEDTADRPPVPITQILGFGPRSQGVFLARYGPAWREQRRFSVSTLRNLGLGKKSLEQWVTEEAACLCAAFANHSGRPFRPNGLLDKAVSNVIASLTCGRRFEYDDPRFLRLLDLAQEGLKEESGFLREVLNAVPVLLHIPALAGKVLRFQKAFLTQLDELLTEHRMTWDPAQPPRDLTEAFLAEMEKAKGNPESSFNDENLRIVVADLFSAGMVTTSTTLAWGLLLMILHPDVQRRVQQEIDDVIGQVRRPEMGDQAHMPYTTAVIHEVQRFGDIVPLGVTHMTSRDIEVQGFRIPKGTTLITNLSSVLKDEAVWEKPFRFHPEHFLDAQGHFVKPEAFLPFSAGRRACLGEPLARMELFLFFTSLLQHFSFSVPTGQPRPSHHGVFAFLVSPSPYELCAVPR
# Cytochrome P450 3A4 = Cytochrome P450 3A4 (Homo sapiens, UniProt P08684); assay: Inhibition of CYP3A4; type: ADME
# Cytochrome P450 3A4, sequence (P08684 whole entry): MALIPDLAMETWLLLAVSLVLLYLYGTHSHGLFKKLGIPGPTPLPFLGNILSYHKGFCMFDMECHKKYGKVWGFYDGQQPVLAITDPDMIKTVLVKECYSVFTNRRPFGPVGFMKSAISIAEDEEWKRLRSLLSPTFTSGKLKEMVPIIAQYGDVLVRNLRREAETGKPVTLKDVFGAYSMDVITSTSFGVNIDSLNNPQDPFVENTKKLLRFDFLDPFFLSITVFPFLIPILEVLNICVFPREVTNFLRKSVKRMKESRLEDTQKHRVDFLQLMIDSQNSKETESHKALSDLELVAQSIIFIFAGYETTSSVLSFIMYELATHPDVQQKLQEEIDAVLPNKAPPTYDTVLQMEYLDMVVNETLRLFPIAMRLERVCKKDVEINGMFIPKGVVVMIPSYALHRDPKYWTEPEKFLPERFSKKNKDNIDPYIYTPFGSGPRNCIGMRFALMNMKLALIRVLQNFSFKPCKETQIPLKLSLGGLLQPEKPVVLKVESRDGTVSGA
compound,measurement,setting,value
COCn1ncc(OC)c(-c2ccc(OCCCN3CCC[C@H]3C)cc2)c1=O,Ki,Histamine H3 receptor [1],10 nM
same,Ki,Histamine H3 receptor [2],19 nM
COc1cn[nH]c(=O)c1-c1ccc(OCCCN2CCC[C@H]2C)cc1,Ki,Histamine H3 receptor [1],20 nM
same,Ki,Histamine H3 receptor [2],62 nM
C[C@@H](COc1ccc(-c2cn[nH]c(=O)c2)cc1)CN1CCCCC1,Ki,Histamine H3 receptor [1],47 nM
same,Ki,Histamine H3 receptor [2],131 nM
C[C@@H]1CCCN1CCCOc1ccc(-c2cn[nH]c(=O)c2)cc1,Ki,Histamine H3 receptor [1],3 nM
same,Ki,Histamine H3 receptor [2],9 nM
same,clearance,[3],10 mL/min/kg
same,AUC(0-t),[4],1290 ng·h/mL
same,Cmax,[5],401 ng/mL
same,bioavailability,[6],22%
same,Kp at 6 h,[7],1.8
same,Activity,[8],Active
same,Activity,[9],Active
same,IC50,[10],10 µM
same,"fraction unbound at 1 h, 5 µM",[11],0.8
same,"fraction unbound at 1 h, 5 µM",[12],0.8
same,"fraction unbound at 1 h, 5 µM",[13],0.8
same,"fraction unbound at 1 h, 5 µM",[14],0.8
same,fraction unbound,[15],0.45
same,solubility,[16],soluble
same,Activity,Salmonella typhimurium,Non-toxic
same,ED50,Rattus norvegicus [17],0.03 mg/kg
same,Activity,Rattus norvegicus [18],Dose-dependent effect
same,Time,Rattus norvegicus [19],191 min
same,Activity,Rattus norvegicus [20],95%
same,Activity,Rattus norvegicus [21],Non-toxic
same,Activity,Rattus norvegicus [22],Non-toxic
same,permeability,Caco-2,permeable
C[C@@H](COc1ccc(-c2cn[nH]c(=O)c2)cc1)CN1CCC[C@H]1C,Ki,Histamine H3 receptor [2],43 nM
C[C@H](COc1ccc(-c2cn[nH]c(=O)c2)cc1)CN1CCC[C@H]1C,Ki,Histamine H3 receptor [2],4 nM
same,half-life,[23],126 min
same,Vd,[24],3.9 L/kg
same,clearance,[3],21 mL/min/kg
same,AUC(0-t),[4],762 ng·h/mL
same,Cmax,[5],187 ng/mL
same,bioavailability,[6],24%
same,Kp at 6 h,[7],6.2
same,Ki,Histamine H1 receptor,> 10 µM
same,Ki,Histamine H2 receptor,> 10 µM
same,Ki,Histamine H4 receptor,> 10 µM
same,half-life,[25],> 40 min
same,half-life,[26],> 40 min
same,half-life,[27],> 40 min
same,half-life,[28],> 40 min
same,IC50,Cytochrome P450 1A2,> 30 µM
same,IC50,Cytochrome P450 2C9,> 30 µM
same,IC50,Cytochrome P450 2C19,> 30 µM
same,IC50,Cytochrome P450 2D6,> 30 µM
same,IC50,Cytochrome P450 3A4,> 30 µM
COCn1ncc(-c2ccc(OCCCN3CCC[C@H]3C)cc2)c(OC)c1=O,Ki,Histamine H3 receptor [1],5 nM
same,Ki,Histamine H3 receptor [2],13 nM
COCn1ncc(-c2ccc(OCCCN3CCC[C@H]3C)cc2)cc1=O,Ki,Histamine H3 receptor [1],4 nM
same,Ki,Histamine H3 receptor [2],14 nM
same,half-life,[23],24 min
same,Vd,[24],3.2 L/kg
same,clearance,[3],93 mL/min/kg
same,AUC(0-t),[4],42 ng·h/mL
same,Cmax,[5],53 ng/mL
same,bioavailability,[6],6%
same,Ki,Histamine H1 receptor,> 10 µM
same,Ki,Histamine H2 receptor,> 10 µM
same,Ki,Histamine H4 receptor,> 10 µM
same,half-life,[25],> 40 min
same,half-life,[26],> 40 min
same,half-life,[27],> 40 min
same,half-life,[28],> 40 min
same,IC50,Cytochrome P450 1A2,> 30 µM
same,IC50,Cytochrome P450 2C9,> 30 µM
same,IC50,Cytochrome P450 2C19,> 30 µM
same,IC50,Cytochrome P450 2D6,> 30 µM
same,IC50,Cytochrome P450 3A4,> 30 µM
C[C@H](COc1ccc(-c2cn[nH]c(=O)c2)cc1)CN1CCCCC1,Ki,Histamine H3 receptor [1],25 nM
same,Ki,Histamine H3 receptor [2],34 nM
